From PubChem BioAssay
Only some compounds are listed: those with a hit (about 2.1% of all), similar ones and a draw of the others.
Apaf1 inhib: inhibitors of human Apaf-1 apoptosome, primary screen, biochemical, DEVD-Rh110 fluorescence, uHTS | Apoptotic protease-activating factor 1 (Homo sapiens), O14727 | reconstituted apoptosome caspase-3 activity | inhibition, % at 20 µM | 330,000 compounds, 0.71% hits | AID 489030, 2010; active = inhibition of at least 40% at 20 µM
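Medium: Hepes buffer, pH 7.5 / System: biochemical Apaf-1 apoptosome reconstitution / Measured by: Rh110 fluorescence, excitation 480 nm, emission 540 nm / Times: compound with Apaf-1, dATP, procaspase-3 30 min, then 50 min reaction, room temperature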
TDP2 inh: human TDP2 enzyme inhibitors, primary screen, biochemical, epi absorbance, recombinant enzyme; Tyrosyl-DNA phosphodiesterase 2 (Homo sapiens), O95551; T5PNP hydrolysis, p-nitrophenol absorbance 415 nm; inhibition, % at 12.8 µM; 370,000 compounds, 0.34% hits; AID 720702, 2013;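 active = inhibition above the mean of all tested compounds plus 3 SD, set per campaign, cut at about 25% in these data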
Target sequence (O95551 whole entry, looked up): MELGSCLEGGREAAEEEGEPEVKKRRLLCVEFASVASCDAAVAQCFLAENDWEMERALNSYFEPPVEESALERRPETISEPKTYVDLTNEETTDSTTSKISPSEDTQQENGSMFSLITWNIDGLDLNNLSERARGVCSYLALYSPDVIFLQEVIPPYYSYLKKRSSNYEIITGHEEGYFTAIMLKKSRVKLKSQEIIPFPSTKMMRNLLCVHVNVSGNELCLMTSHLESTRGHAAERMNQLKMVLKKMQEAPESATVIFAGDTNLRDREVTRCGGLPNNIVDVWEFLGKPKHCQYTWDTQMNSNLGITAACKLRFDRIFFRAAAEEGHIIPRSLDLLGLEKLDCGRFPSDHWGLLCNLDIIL
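Evaluation: % inhibition relative to enzyme-containing and enzyme-free wells. Material: recombinant human TDP2. Benchmarks: enzyme-free and DMSO wells. Timing: enzyme reaction with compound for 2 h at 37 °C. Compound dosing: 12.8 µM only. Measured by: p-Nitrophenol epi absorbance. Reagent: T5PNP substrate at 5 mM, a TopII-DNA adduct mimic. Replication: single well per compound.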
PP5 inh: PP5 phosphatase inhibitors, primary screen, biochemical, fluorescence. Serine/threonine-protein phosphatase 5 (Homo sapiens), P53041. 320,000 compounds, 0.18% hits. AID 1987, 2009. inhibition, % at 6.7 µM. purified PP5c, OMFP substrate fluorescence;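 active = inhibition above the campaign's mean inhibition across all tested compounds plus 3 SD, cut at about 9.5% in these data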
GSTO1 inh: inhibitors of recombinant GSTO1, primary screen, counter-screen for RBBP9 inhibitor project, biochemical, fluorescence polarization; Glutathione S-transferase omega-1 (Homo sapiens), P78417; activity-based probe fluorescence polarization; inhibition, % at 5.96 µM; 300,000 compounds, 1.1% hits;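 active = inhibition above the campaign mean inhibition plus 3 SD, cut at about 35% in these data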
PP1 counter: PP1-alpha phosphatase inhibitors, primary screen, counter-screen for PP5 inhibitor project, biochemical, fluorescence, OMFP substrate, single point. Serine/threonine-protein phosphatase PP1-alpha catalytic subunit (Homo sapiens), P62136. purified PP1alpha. inhibition, % at 6.7 µM. 320,000 compounds, 0.9% hits. AID 2235, 2010;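 active = inhibition above the mean inhibition of all tested compounds plus 3 SD, computed separately for each screening campaign, cut at about 15% in these data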
Target sequence (P62136 whole entry, looked up): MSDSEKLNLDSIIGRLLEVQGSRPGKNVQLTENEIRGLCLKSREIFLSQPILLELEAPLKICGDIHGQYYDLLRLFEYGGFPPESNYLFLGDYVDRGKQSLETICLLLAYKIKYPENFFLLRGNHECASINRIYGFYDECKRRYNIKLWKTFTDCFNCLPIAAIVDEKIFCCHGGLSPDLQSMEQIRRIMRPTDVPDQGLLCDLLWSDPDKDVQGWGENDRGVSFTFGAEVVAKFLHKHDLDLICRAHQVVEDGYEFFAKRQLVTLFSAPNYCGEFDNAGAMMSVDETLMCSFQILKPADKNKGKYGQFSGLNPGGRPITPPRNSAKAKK
GSTO1 confirm: GSTO1 inhibitor hit confirmation, counter-screen for RBBP9 inhibitor project, biochemical, fluorescence polarization, triplicate; 2,400 compounds, 54% hits; shares compounds with GSTO1 inh; inhibition, % at 5.96 µM; recombinant GSTO1, probe fluorescence polarization;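 active = inhibition above the primary screen's cutoff, its mean inhibition plus 3 SD, cut at about 35% in these data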;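 also: loss of polarization as inhibitors block binding of rhodamine sulfonate ester activity probe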
GSTO1 recomb ABPP: inhibitors of purified human GSTO1, late-stage follow-up, biochemical, gel ABPP, SE-Rh probe, percent inhibition | shares compounds with GSTO1 inh | inhibition, % at 1 µM | 130 compounds, 30% hits | recombinant GSTO1, gel ABPP SE-Rh probe fluorescence;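 active = inhibition of the enzyme GSTO1 above about 75%, limit read from the data; inactive = inhibition below that limit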
Each line names hits and unclear results; the compound was inactive in the other large screens (follow-up assays come after a bar, where shown).

O=C(C1CCCN1S(=O)(=O)c1ccc(Cl)s1)N1CCN(c2ccccc2)CC1 (centres undefined)	none (no result: Apaf1 inhib, PP5 inh, GSTO1 inh, PP1 counter)
Cn1nnnc1NCc1c(F)cccc1Cl	none
N#Cc1c(N)n(CCNC(=O)c2ccccc2)c2nc3ccccc3nc12	none
O=C(NCC1CCCO1)NC1(C(F)(F)F)Oc2ccccc2O1 (centres undefined)	GSTO1 inh 52 | GSTO1 confirm inactive
Cc1ccccc1C1=CC(=O)CC(C)(C)C1=O	none (no result: Apaf1 inhib, PP5 inh, GSTO1 inh, PP1 counter)
COc1ccccc1N(CC1CO1)S(=O)(=O)c1ccccc1 (centres undefined)	GSTO1 inh 85 | GSTO1 confirm 78 | GSTO1 recomb ABPP inactive
Cc1cccc(NC(=O)c2nc[nH]c2C(=O)NCCCCCNC(=O)OC(C)(C)C)c1	none (no result: GSTO1 inh)
O=C(Cn1nnc(-c2ccc(N3CCOCC3)cc2)n1)c1ccccc1	none (no result: Apaf1 inhib, PP5 inh, GSTO1 inh, PP1 counter)
Cc1ccc(S(=O)(=O)Nc2ccc(O)c3cccnc23)cc1	GSTO1 inh 50 | GSTO1 confirm inactive
O=C(N[C@H](Cc1ccccc1)C(=O)NC1CCCCC1)[C@H]1O[C@@H](n2ccc(=O)[nH]c2=O)[C@H](O)[C@@H]1O	none (no result: Apaf1 inhib, PP5 inh, GSTO1 inh, PP1 counter)
CCc1ccccc1NC(=O)c1cc(C)nn1-c1ccccc1	none (no result: Apaf1 inhib, PP5 inh, GSTO1 inh, PP1 counter)
CCCCn1c(NC(=O)c2ccco2)c(S(=O)(=O)c2ccc(C)cc2)c2nc3ccccc3nc21	none (no result: Apaf1 inhib, PP5 inh, GSTO1 inh, PP1 counter)
CCOC(=O)N1CCN(C(=O)C[C@H]2C[C@@]3(C(=O)OC)C(=C[C@H](COCc4ccccc4)O[C@@H]3C)N(Cc3cccc4ccccc34)C2=O)CC1	none (no result: Apaf1 inhib, PP5 inh, GSTO1 inh, PP1 counter)
CCCCOc1ccc(C(=O)Nc2ccc(N3CCN(C(=O)C(C)C)CC3)cc2)cc1	none
COC(=O)[C@]12C[C@H](CC(=O)NCc3ccccc3)C(=O)N(Cc3ccco3)C1=C[C@H](C(C)C)O[C@@H]2C1CC1	none (no result: Apaf1 inhib, PP5 inh, GSTO1 inh, PP1 counter)
C=CCc1ccc(OCC(O)CO)c(OC)c1 (centres undefined)	none
COc1ccccc1N(CC1CO1)S(=O)(=O)c1ccc(C)cc1 (centres undefined)	GSTO1 inh 75 | GSTO1 confirm 83 | GSTO1 recomb ABPP inactive
C/C(=N\NS(=O)(=O)c1ccc(Cl)c([N+](=O)[O-])c1)c1cc2ccccc2o1	GSTO1 inh 40 | GSTO1 confirm inactive
O[C@H](COc1ccc(F)cc1)CN1CCC(C(O)(c2ccccc2)c2ccccc2)CC1	none (no result: Apaf1 inhib, PP5 inh, GSTO1 inh, PP1 counter)
COC(=O)C1(C)NC(c2ccc(O)cc2)C2C(=O)N(c3ccccc3)C(=O)C21 (centres undefined)	none
ClC(Cl)(Cl)c1nc2ccccc2n2nncc12	GSTO1 inh 64 | GSTO1 confirm 52
Cc1ccc(C2=NN(C(=O)CCl)C(c3cccs3)C2)o1 (centres undefined)	GSTO1 inh 99 | GSTO1 confirm 96
COc1ccc(Br)cc1-c1nc(CCl)cs1	GSTO1 inh 72 | GSTO1 confirm 97 | GSTO1 recomb ABPP inactive
CC(=O)Oc1ccc2c(c1)Oc1cc(OC(C)=O)ccc1C21OC(=O)c2ccccc21	GSTO1 inh 72 (no result: TDP2 inh) | GSTO1 confirm 84
O=C(Nc1ccc2c(c1)OCO2)NC1(C(F)(F)F)Oc2ccccc2O1	GSTO1 inh 48 | GSTO1 confirm inactive
CC(=O)Nc1nc(-c2ccc(Cl)cc2)nc(C)c1C(C)=O	GSTO1 inh 44 | GSTO1 confirm inactive
N#CC1(NC(=O)COC(=O)c2cc(O)c3ccccc3c2O)CCCCC1	Apaf1 inhib 73, GSTO1 inh 61 (no result: TDP2 inh) | GSTO1 confirm 57
Oc1c(C=NCc2ccc(F)cc2)[nH]c2ccc(Br)c(Cl)c12	GSTO1 inh 48 | GSTO1 confirm inactive
CCOC(=O)C/C(N)=N/NC(=O)c1ccc(Cl)cc1Cl	GSTO1 inh 62 | GSTO1 confirm inactive
COc1ccc(N(CC2CO2)S(=O)(=O)c2ccccc2)cc1 (centres undefined)	GSTO1 inh 70 | GSTO1 confirm 86 | GSTO1 recomb ABPP inactive
N/C(=C\C(=O)c1cc(Cl)ccc1O)C(Cl)(Cl)Cl	GSTO1 inh 65 | GSTO1 confirm 77
O=C(CCCn1c(SCC(=O)c2ccc(O)c(O)c2)nc2ccccc2c1=O)NCC1CCCO1 (centres undefined)	GSTO1 inh 44 | GSTO1 confirm inactive
CC(C)C1=CC2C3C(C(C(C)C)=CC(=O)[C@@]3(C)O)C1C(=O)C2(C)O (some centres undefined)	none (no result: Apaf1 inhib, PP5 inh, GSTO1 inh, PP1 counter)
CCOc1ccc(-c2csc(/C(C#N)=C\c3ccc(O)c([N+](=O)[O-])c3)n2)cc1	GSTO1 inh 43 | GSTO1 confirm 54
CCOc1ccc(C2C(C(=O)/C=C/c3ccco3)=C(O)C(=O)N2CCN2CCOCC2)cc1OC (centres undefined)	GSTO1 inh 38 | GSTO1 confirm inactive
COc1ccc(OC)c(C(=O)c2coc3ccc(O)c(CN(C)C)c23)c1	none
COc1cc(CNc2cccc3c2S(=O)(=O)N([C@H](C)c2ccccc2)C[C@@H](COCc2ccccc2)O3)cc(OC)c1OC	none (no result: Apaf1 inhib, PP5 inh, GSTO1 inh, PP1 counter)
O=C1/C(=C/c2cccnc2)SC(=S)N1Nc1ccccc1	GSTO1 inh 52 | GSTO1 confirm inactive
O=C(CSc1nnc(-c2ccccc2)n1-c1ccc(Cl)cc1)c1ccccc1Br	none (no result: Apaf1 inhib, PP5 inh, GSTO1 inh, PP1 counter)
c1ccc2c(c1)nnn1c3ccccc3nc21	none (no result: TDP2 inh)
Cc1ccc(C)c(Sc2ccc(NC(=O)CCl)cc2)c1	GSTO1 inh 75 | GSTO1 confirm 82
Cn1c(=O)c(NCCO)c2c3c(cccc31)C(=O)c1ccccc1-2	GSTO1 inh 82 | GSTO1 confirm 76
Cc1ccc(N(C(=O)CCl)C(C(=O)NC2CCCCC2)c2cccnc2)cc1C (centres undefined)	GSTO1 inh 99 (no result: Apaf1 inhib) | GSTO1 confirm 92 | GSTO1 recomb ABPP inactive
O=C(CCl)N1N=C(c2ccco2)CC1c1cccs1 (centres undefined)	GSTO1 inh 85 (no result: Apaf1 inhib, TDP2 inh) | GSTO1 confirm 99
Cc1ccsc1C=Nc1ccc(O)cc1	Apaf1 inhib 94, GSTO1 inh 92 (no result: TDP2 inh) | GSTO1 confirm 37
O=C1/C(=N\S(=O)(=O)c2cccs2)C([n+]2ccccc2)=C([O-])c2ccccc21	GSTO1 inh 92 | GSTO1 confirm 86
O=C(c1ccc(Br)cc1)N1CCN(c2ncccn2)CC1	none
C/C(=N\NS(=O)(=O)c1ccc(Cl)c([N+](=O)[O-])c1)c1ccc(C)o1	GSTO1 inh 49 | GSTO1 confirm inactive
CN(Cc1ccccc1)C(=O)OCc1cn(Cc2ccc(Cl)cc2)nn1	none (no result: Apaf1 inhib, PP5 inh, GSTO1 inh, PP1 counter)
CN(C)c1cccc(/C=C2\CC3(OC(=O)C4CCCC4)CCCN2C3)c1 (centres undefined)	none (no result: Apaf1 inhib, PP5 inh, GSTO1 inh, PP1 counter)
